Columns and labels:
[1] = tested on: Plasmodium berghei; experiment: Antimalarial activity against sporozoite stage of Plasmodium berghei ANKA infected in C57BL/6J mouse assessed as reduction in liver parasite load at 50 mg/kg/, po administered for 3 days measured after 48 hrs by qRT-PCR analysis relative to control; assay type: functional; parameters: scale not given: the % may be the effect or the level left
Outline: (§1)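 C57BL/6J mice, five per group, infected iv with luciferase-expressing P. berghei ANKA sporozoites. Compound given by oral gavage in DMSO + sunflower oil 24 h before, at, and 24 h after infection; controls got vehicle. Liver load measured 48 h post-infection by qRT-PCR of P. berghei 18S rRNA normalised to mouse Hprt, as % of controls; mean of two independent experiments.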

[2] = tested on: Plasmodium berghei; experiment: Antimalarial activity against sporozoite stage of Plasmodium berghei ANKA infected in C57BL/6J mouse assessed as reduction in liver parasite load at 100 mg/kg/, po administered for 3 days measured after 48 hrs by qRT-PCR analysis relative to control; assay type: functional; parameters: scale not given: the % may be the effect or the level left; outline: as §1
[3] = tested on: Plasmodium berghei; experiment: Antimalarial activity against sporozoite stage of Plasmodium berghei infected in human Huh7 cells assessed as remaining parasite infection at 5 uM pre-incubated for 24 hrs followed by parasite infection measured after 48 hrs by bioluminescence assay; conditions: Huh-7
[4] = tested on: Plasmodium falciparum; experiment: Antimalarial activity against 4th to 5th gametocyte stage of Plasmodium falciparum 3D7elo1-pfs16-CBG99 assessed as inhibition of gametocyte viability by luciferase reporter gene assay; assay type: functional, organism-based
Outline: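 Stage IV–V gametocytes of luciferase-expressing 3D7elo1-pfs16-CBG99 strain (CBG99 under pfs16 promoter); luciferase activity as viability read-out. Viability = 100×(treated−blank)/(untreated−blank), blank = 100 nM epoxomicin-treated sample. Epoxomicin and dihydroartemisinin as positive controls. IC50 from nonlinear regression of dose–response; mean of three experiments in duplicate.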

[5] = tested on: Plasmodium berghei; experiment: Antimalarial activity against sporozoite stage of Plasmodium berghei infected in human Huh7 cells assessed as inhibition of parasite infection pre-incubated for 24 hrs followed by parasite infection measured after 48 hrs by bioluminescence assay; assay type: functional, organism-based; conditions: Huh-7
[6] = Selectivity ratio of IC50 for IV to V gametocyte stage of Plasmodium falciparum 3D7elo1-pfs16-CBG99 to IC50 for sporozoite stage of Plasmodium berghei infected in human Huh7; assay type: functional, Huh-7

In the case of CCCNC(=O)CCC(C)[C@H]1CC[C@H]2[C@@H]3[C@H](OC(C)=O)C[C@@H]4CC5(CC[C@]4(C)[C@H]3C[C@H](OC(C)=O)[C@]12C)OOC1(CCCCC1)OO5 (stereo partly specified), the Activity [1] is reported as 60%, the Activity [2] is reported as 91% and the % infection at 5 µM [3] is reported as 0.55%. For the same compound, the IC50 [4] was 1.16 µM, the IC50 [5] was 0.33 µM and the “Ratio IC50” value [6] was 3.5.
